PMC9898131 (Nature chemical biology, 2022)

Molecular target: COQ8A^NΔ250 (Homo sapiens, UniProt Q8NI60)
Experiment: Differential scanning fluorimetry
Format: binding
Details: 100 μM inhibitor, 10 μM COQ8A^NΔ250
In short: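 Recombinant COQ8A^NΔ250 purified on cobalt IMAC resin, exchanged into 20 mM HEPES pH 7.2, 300 mM NaCl, 10% glycerol, 5 mM BME. They were spun briefly, then kept 10 min at room temperature in the dark before melting.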

COQ8A^NΔ250, sequence (Q8NI60 251-647 limits assumed, stated change not applied): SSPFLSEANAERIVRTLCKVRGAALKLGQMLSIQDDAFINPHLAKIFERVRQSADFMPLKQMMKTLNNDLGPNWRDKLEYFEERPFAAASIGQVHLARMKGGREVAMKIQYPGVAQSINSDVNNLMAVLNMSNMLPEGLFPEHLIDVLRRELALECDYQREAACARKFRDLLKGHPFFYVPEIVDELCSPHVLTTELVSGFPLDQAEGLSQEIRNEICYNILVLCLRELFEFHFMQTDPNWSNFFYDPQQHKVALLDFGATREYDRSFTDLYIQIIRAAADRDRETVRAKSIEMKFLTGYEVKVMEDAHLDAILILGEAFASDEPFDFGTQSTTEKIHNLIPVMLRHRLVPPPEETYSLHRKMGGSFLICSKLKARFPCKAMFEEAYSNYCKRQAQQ

COQ8A melting temperature increase (ΔTm): weak-binding control
Structure (SMILES): C#Cc1cccc(Nc2ncnc3cc(OCCOC)c(OCCOC)cc23)c1 [erlotinib]
